The source of these data is ChEMBL document CHEMBL5030552, “Computational Design of Potent D-Peptide Inhibitors of SARS-CoV-2” (J Med Chem, 2021).

One data set concerns the target Spike glycoprotein (Severe acute respiratory syndrome coronavirus 2, UniProt P0DTC2). The data set is described as follows: Binding affinity to SARS-CoV-2 spike protein receptor-binding domain by biolayer interferometry (BLI) assay. The essentials:
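BLI was run at 25 °C with shaking at 1000 rpm. His-tagged RBD (200 nM) was loaded on Ni-NTA sensors, then peptides were applied at several concentrations, and dissociation was read in baseline wells. Signals were referenced against His-tagged SUMO and RBD-only sensors. Subtracted curves were fitted for ka, kd and Kd.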
For orientation: In BLI a coated tip is dipped into the sample, and binding shifts an interference pattern.

Data set [1] is described as follows: Stability of the compound in proteinase K (unknown origin) in presence of serum assessed as loss of peptide measured after 2.5 hr. Particulars: read-out: Drug degradation. Type of data set: ADME.
A further data set has as its system SARS-CoV-2. The data set can be described thus: Antiviral activity against SARS-CoV-2 assessed as neutralization viral infection in Vero cells by measuring cytopathic effect incubated for 4 days by crystal violet staining based assay. Type of data set: functional, organism-based. The settings on record: Severe acute respiratory syndrome coronavirus 2, Vero, 96 h. On the technique in general: Cytopathic effects are the visible damage that an infection or toxin causes in cultured cells.

Another data set relates to Vero. The data set is described as follows: Cytotoxicity against African green monkey Vero cells assessed as viable cells measured by MTS assay. Type of data set: cell-based. The settings on record: chlorocebus sabaeus. The essentials:
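Vero cells (1.5 × 10⁴/well, 24 h growth) were exposed in the neutralization-assay format without virus. Peptides were twofold-diluted from 100 to 0.1953 μM from DMSO stocks diluted in PBS. Viability was read with MTS.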

For the compound `CC[C@@H](C)[C@@H](N)C(=O)N[C@H](CC(N)=O)C(=O)N[C@H](CCC(N)=O)C(=O)N[C@H](Cc1ccc(O)cc1)C(=O)N[C@H](CCSC)C(=O)N[C@H](CCC(=O)O)C(=O)N[C@H](CCC(=O)O)C(=O)N[C@@H](C(=O)N[C@H](CCC(=O)O)C(=O)N[C@H](Cc1cnc[nH]1)C(=O)N[C@H](C)C(=O)N[C@H](C)C(=O)N[C@H](CO)C(=O)N[C@H](CCCNC(=N)N)C(=O)N[C@H](Cc1ccccc1)C(=O)N[C@H](C)C(=O)N[C@H](Cc1ccc(O)cc1)C(=O)N[C@H](Cc1ccccc1)C(=O)N[C@H](Cc1ccccc1)C(=O)N[C@H](Cc1ccc(O)cc1)C(=O)N[C@H](CCC(N)=O)C(=O)N[C@H](Cc1cnc[nH]1)C(=O)N[C@H](CC(C)C)C(=O)N[C@H](C)C(=O)O)[C@H](C)CC`, the Kd (in general, a measure of binding affinity in units of concentration) at Spike glycoprotein came out at 105 nM.
`CC[C@@H](C)[C@@H](NC(=O)CNC(=O)[C@@H](CC(C)C)NC(=O)CNC(=O)[C@@H](CCCCN)NC(=O)CNC(=O)[C@@H](CC(=O)O)NC(=O)[C@@H](Cc1ccccc1)NC(=O)[C@H](N)CCCNC(=N)N)C(=O)N[C@H](Cc1ccc(O)cc1)C(=O)N[C@H](CCC(N)=O)C(=O)N[C@H](Cc1ccc(O)cc1)C(=O)N[C@H](CCSC)C(=O)N[C@H](CCC(=O)O)C(=O)N[C@H](CCC(=O)O)C(=O)N[C@@H](C(=O)N[C@H](CCC(=O)O)C(=O)N[C@H](Cc1cnc[nH]1)C(=O)N[C@H](C)C(=O)N[C@H](C)C(=O)N[C@H](CO)C(=O)N[C@H](CCCNC(=N)N)C(=O)N[C@H](Cc1ccccc1)C(=O)N[C@H](C)C(=O)N[C@H](Cc1ccc(O)cc1)C(=O)N[C@H](Cc1ccccc1)C(=O)N[C@H](Cc1ccccc1)C(=O)N[C@H](Cc1ccc(O)cc1)C(=O)N[C@H](CCC(N)=O)C(=O)N[C@H](Cc1cnc[nH]1)C(=O)N[C@H](CC(C)C)C(=O)N[C@H](C)C(=O)O)[C@H](C)CC` yielded a Kd at Spike glycoprotein of 29 nM. The metabolised at 2.5 h in data set [1] came out at 87.5%. The IC50 – broadly, the midpoint of a concentration-inhibition curve – in the data set with SARS-CoV-2 is 5760 nM. Also, in the data set with Vero, the Activity entry is listed as “Non-Toxic”.
On Spike glycoprotein, `CC[C@@H](C)[C@@H](NC(=O)[C@@H](Cc1cnc[nH]1)NC(=O)[C@H](NC(=O)[C@@H](CCC(=O)O)NC(=O)[C@@H](CCC(=O)O)NC(=O)[C@@H](CCSC)NC(=O)[C@@H](CC(C)C)NC(=O)[C@@H](C)NC(=O)[C@@H](Cc1ccc(O)cc1)NC(=O)[C@@H](CC(C)C)NC(=O)[C@@H](C)NC(=O)[C@H](NC(=O)[C@@H](CCC(N)=O)NC(=O)[C@H](N)CC(C)C)[C@H](C)O)[C@H](C)CC)C(=O)N[C@H](C)C(=O)N[C@H](C)C(=O)N[C@H](CC(C)C)C(=O)N[C@H](CCC(=O)O)C(=O)N[C@H](CCCCN)C(=O)N[C@@H](C(=O)N[C@H](Cc1c[nH]c2ccccc12)C(=O)N[C@@H](C(=O)N[C@H](C)C(=O)N[C@H](CC(C)C)C(=O)N[C@H](CCCNC(=N)N)C(=O)N[C@H](Cc1cnc[nH]1)C(=O)N[C@H](CCC(N)=O)C(=O)N[C@H](Cc1ccc(O)cc1)C(=O)N[C@@H](C(=O)O)[C@H](C)O)[C@H](C)O)[C@H](C)O` yielded an equilibrium dissociation constant (Kd) of 31 nM. The metabolised at 2.5 h in data set [1] was 82.9%. In the data set with SARS-CoV-2, the half-maximal inhibitory concentration (IC50) came to 6560 nM. Moreover, the Activity result in the data set with Vero is on record as “Non-Toxic”.
